This note sets out measurements from ChEMBL document CHEMBL1136695, “Novel and selective imidazole-containing biphenyl inhibitors of protein farnesyltransferase” (Bioorg Med Chem Lett, 2003).

SMILES strings stand for the structures. Several values for one entry are separate records, joined by “and”; a condition that tells them apart may be missing. Equal entries are not always repeated.

The target in data set [1] is Protein farnesyltransferase (Bos taurus, UniProt P29702+P49355). The data set can be described thus: In vitro inhibitory activity against farnesyltransferase (FTase). It is filed as protein-complex assay. Put shortly: (§1)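 FTase and GGTase1 enzymes purified from bovine brain; inhibition measured in vitro by scintillation proximity assay (SPA), IC50 determined.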
Data set [2] can be described thus: Oral bioavailability in rat. It is filed as ADME, organism-based. Particulars: in vivo.
A short description of data set [3]: Half-life time in rat was determined. The class given is ADME, organism-based. The note with it: in vivo.
In data set [4] the target is Geranylgeranyl transferase type I (Bos taurus, UniProt P29702+Q5EAD5). The data set can be described thus: In vitro inhibition of geranylgeranyltransferase. It is filed as protein-complex assay. Put shortly:
as §1

The subject of data set [5] is NIH3T3. Put plainly: Effective concentration against Ha-RAS processing in NIH3T3 ras-transformed cells. It is filed as functional, cell-based. Particulars: Mus musculus.
The subject of data set [6] is NIH3T3. The data set can be described thus: Inhibitory activity against NIH3T3 ras-transformed cells at 1 uM. It is filed as functional. Particulars: Mus musculus.

A word on the IC50: it is the concentration at which inhibition is half-maximal. As to `Cc1ccccc1-c1cc(NCc2cncn2C)ccc1C#N`, the IC50 in data set [1] came to 1000 nM.
As a reminder, the bioavailability is dose-corrected exposure relative to a reference, in per cent. Read a high bioavailability as good availability. The term half-life denotes the time in which the quantity being followed falls by half. Broadly, the EC50 is the midpoint of the concentration-response curve. A low value points to higher potency in that assay. `Cn1cncc1CN(Cc1cccc(C#N)c1)c1ccc(C#N)c(-c2cccc3ccccc23)c1` yielded a bioavailability in data set [2] of 10%. The molecule also returned a half-life in data set [3] of less than 1 h. Further, the IC50 in data set [4] is 150 nM. In the data set on NIH3T3 [5], this molecule displayed an EC50 of 50 nM.
For the molecule `Cc1ccccc1-c1cc(N(Cc2ccccc2)Cc2cnc[nH]2)ccc1C#N`, the IC50 in data set [1] is 84 nM.
Turning to `Cn1cncc1CN(Cc1ccnc(C#N)c1)c1ccc(C#N)c(-c2cccc3ccccc23)c1`, the IC50 came to 0.37 nM in data set [1] and 650 nM in data set [4]. The same molecule displayed an EC50 in the data set with NIH3T3 [5] of 80 nM.
One may read the inhibition as the share of the control response that was lost under treatment. For `Cc1ccccc1-c1cc(N(Cc2ccc(C#N)cc2)Cc2cncn2C)ccc1C#N`, the values for the IC50 in data set [1] and in data set [4] were 10 nM and 1000 nM, respectively. Besides, the inhibition at 1 µM in the data set with NIH3T3 [6] is 29%.
Consider `Cn1cncc1CN(c1ccc(C#N)c(-c2cccc3ccccc23)c1)S(=O)(=O)c1ccccc1`, for which the IC50 in data set [1] is 18 nM; in data set [4], 1900 nM.
In the same order, the values of `Cn1cncc1CN(C(=O)c1ccccc1)c1ccc(C#N)c(-c2cccc3ccccc23)c1` are 14 nM and 310 nM.
Molecule `Cc1ccccc1-c1cc(N(Cc2ccccc2)Cc2cncn2C)ccc1C#N` returned an IC50 in data set [1] of 11 nM.
`Cc1ccccc1-c1cc(N(Cc2cccc(C#N)c2)Cc2cncn2C)ccc1C#N`: the IC50 amounted to 0.97 nM in data set [1] and 1200 nM in data set [4]. Besides, a half-maximal response in the data set with NIH3T3 [5] (EC50) required 70 nM.
As for `Cn1cncc1CN(Cc1ccc(C#N)cc1)c1ccc(C#N)c(-c2cccc3ccccc23)c1`, the IC50 in data set [1] came to 1.5 nM; in data set [4] it was 1000 nM. In the data set with NIH3T3 [6], this molecule displayed an inhibition at 1 µM of 64%.
In data set [1], `Cc1ccccc1-c1cc(C(OCc2ccccc2)c2cncn2C)ccc1C#N` (stereo not given) returned an IC50 of 65 nM. This counts as double-digit nanomolar.
For the molecule `Cn1cncc1CN(c1ccc(C#N)c(-c2cccc3ccccc23)c1)C1CCCCC1`, the IC50 in data set [1] was 1.9 nM; in data set [4] it was 180 nM.
`Cn1cncc1CN(Cc1ccccc1)c1ccc(C#N)c(-c2cccc3ccccc23)c1`: the IC50 in data set [1] was 1.5 nM and 11 nM.
In data set [1], `CCCCN(CCC1CCCCC1)Cc1ccc(C(=O)N[C@@H](CCSC)C(=O)O)c(-c2ccccc2C)c1` had an IC50 of 1 nM.
Consider `Cn1cncc1CN(Cc1cccc(Cl)c1)c1ccc(C#N)c(-c2cccc3ccccc23)c1`, for which the IC50 worked out at 0.45 nM in data set [1] and 230 nM in data set [4]. This molecule also displayed an inhibition at 1 µM in the data set on NIH3T3 [6] of 45%.
In data set [1], `NC(=O)N1CCC(CC(=O)N2CCC([C@H]3c4ncc(Br)cc4CCc4cc(Cl)cc(Br)c43)CC2)CC1` [LONAFARNIB] displayed an IC50 of 7.8 nM. Moreover, in the data set on NIH3T3 [5], the EC50 worked out at 160 nM.
In the same order, the values of `Cn1cncc1[C@@](N)(c1ccc(Cl)cc1)c1ccc2c(c1)c(-c1cccc(Cl)c1)cc(=O)n2C` [TIPIFARNIB] are 0.57 nM and 2 nM.
